According to ChEMBL document CHEMBL4138318, “Discovery of 5-Cyano-6-phenylpyrimidin Derivatives Containing an Acylurea Moiety as Orally Bioavailable Reversal Agents against P-Glycoprotein-Mediated Mutidrug Resistance” (J Med Chem, 2018):
The source made the active and inactive calls. The calls are words filed in the database; no cut-off is given here.

How the values were obtained:
[1] = Cytotoxicity against human SW620/AD300 cells assessed as survival at 2 uM after 72 hrs by MTT assay relative to control; type: cell-based; conditions: read-out: Survival
[2] = biological target: T1, ATP-dependent translocase ABCB1 (Homo sapiens, UniProt P08183); assay: Inhibition of ABCB1 in human SW620/AD300 cells assessed as potentiation of paclitaxel-induced cytotoxicity by measuring fold reduction in paclitaxel IC50 at 1 uM after 72 hrs by MTT assay; type: cell-based
T1 sequence (P08183 whole entry): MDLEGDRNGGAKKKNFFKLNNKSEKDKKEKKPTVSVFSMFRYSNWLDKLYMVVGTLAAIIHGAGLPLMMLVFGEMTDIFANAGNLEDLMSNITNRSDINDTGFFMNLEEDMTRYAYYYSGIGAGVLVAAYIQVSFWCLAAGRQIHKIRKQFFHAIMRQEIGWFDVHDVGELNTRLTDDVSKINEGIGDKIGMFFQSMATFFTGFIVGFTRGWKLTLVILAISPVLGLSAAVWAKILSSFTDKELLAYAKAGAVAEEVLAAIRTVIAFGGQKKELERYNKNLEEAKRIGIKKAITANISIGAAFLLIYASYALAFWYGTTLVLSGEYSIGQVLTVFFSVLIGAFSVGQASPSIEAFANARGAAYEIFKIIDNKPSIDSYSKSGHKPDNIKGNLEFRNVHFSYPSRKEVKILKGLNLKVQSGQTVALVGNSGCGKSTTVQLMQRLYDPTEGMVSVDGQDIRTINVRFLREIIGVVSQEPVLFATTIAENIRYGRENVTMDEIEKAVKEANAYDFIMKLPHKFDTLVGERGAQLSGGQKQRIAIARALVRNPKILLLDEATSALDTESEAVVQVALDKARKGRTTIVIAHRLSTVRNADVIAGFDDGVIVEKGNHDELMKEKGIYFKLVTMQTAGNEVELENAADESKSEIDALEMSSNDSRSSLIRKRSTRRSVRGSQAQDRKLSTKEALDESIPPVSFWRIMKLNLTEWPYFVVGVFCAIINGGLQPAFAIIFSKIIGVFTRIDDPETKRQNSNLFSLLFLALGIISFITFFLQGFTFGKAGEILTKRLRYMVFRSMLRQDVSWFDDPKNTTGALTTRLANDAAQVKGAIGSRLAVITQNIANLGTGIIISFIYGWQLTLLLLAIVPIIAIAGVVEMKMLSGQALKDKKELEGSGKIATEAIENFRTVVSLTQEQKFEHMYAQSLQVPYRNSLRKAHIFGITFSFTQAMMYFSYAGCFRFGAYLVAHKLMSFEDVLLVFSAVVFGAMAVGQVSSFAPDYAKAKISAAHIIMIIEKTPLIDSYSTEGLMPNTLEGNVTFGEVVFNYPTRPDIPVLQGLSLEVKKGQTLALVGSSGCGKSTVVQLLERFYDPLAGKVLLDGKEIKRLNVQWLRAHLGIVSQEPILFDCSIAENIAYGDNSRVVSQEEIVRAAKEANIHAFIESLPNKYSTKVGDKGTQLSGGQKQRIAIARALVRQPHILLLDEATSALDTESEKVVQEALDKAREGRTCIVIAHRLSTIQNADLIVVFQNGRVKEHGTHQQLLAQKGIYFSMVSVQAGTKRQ
Method in brief: (§1)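 SW620/AD300 cells (~5×10^3/well) treated with graded paclitaxel with or without modulator (2 µM, or 0.5-2 µM in dose series; 0.1% DMSO solvent control) for 72 h; MTT (5 mg/mL stock) added 4 h, absorbance 490 nm. IC50 as mean ± SD of three independent runs; reversal fold = paclitaxel IC50 without/with modulator.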

[3] = system: SW620/AD300; assay: Effect on subcellular localization of ABCB1 in human SW620/AD300 cells at 2 uM after 48 hrs by Hoechst 33258 staining-based immunofluorescence assay; type: functional, cell-based
Method in brief: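 About 1×10^4 cells on coverslips incubated with compound 48 h, fixed in 4% paraformaldehyde ≥20 min, blocked 2 h in PBS with 5% BSA, anti-ABCB1 primary overnight at 4℃, Alexa Fluor 488 anti-goat secondary 2 h, nuclei stained with Hoechst 33258 20 min; imaged by laser scanning confocal microscopy.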

[4] = biological target: T1, ATP-dependent translocase ABCB1; assay: Inhibition of ABCB1 in human SW620/AD300 cells assessed as potentiation of paclitaxel-induced cytotoxicity after 72 hrs by MTT assay; type: cell-based; method in brief: as §1
[5] = Cytotoxicity against human SW620 cells assessed as survival at 2 uM after 72 hrs by MTT assay relative to control; type: cell-based, SW-620; conditions: read-out: Survival
[6] = biological target: Cytochrome P450 3A4 (Homo sapiens, UniProt P08684); assay: Inhibition of recombinant human CYP3A4 up to 32 uM in presence of NADPH generating system by fluorescence assay; type: ADME; conditions: recombinant enzyme
Cytochrome P450 3A4, sequence (P08684 whole entry): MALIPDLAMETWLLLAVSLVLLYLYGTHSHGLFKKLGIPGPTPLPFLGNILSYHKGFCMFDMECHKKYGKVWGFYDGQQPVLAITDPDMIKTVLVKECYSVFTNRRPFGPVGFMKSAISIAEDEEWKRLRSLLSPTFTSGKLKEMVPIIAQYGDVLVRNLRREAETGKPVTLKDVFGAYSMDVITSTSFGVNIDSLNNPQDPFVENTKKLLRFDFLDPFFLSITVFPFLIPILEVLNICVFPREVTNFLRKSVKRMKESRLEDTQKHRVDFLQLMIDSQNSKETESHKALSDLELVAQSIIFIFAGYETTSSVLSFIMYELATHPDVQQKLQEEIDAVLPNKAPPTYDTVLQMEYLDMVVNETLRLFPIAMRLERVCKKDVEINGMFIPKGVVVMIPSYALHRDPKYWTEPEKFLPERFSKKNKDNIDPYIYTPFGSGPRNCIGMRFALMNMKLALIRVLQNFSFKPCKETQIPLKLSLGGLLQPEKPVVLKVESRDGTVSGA

[7] = biological target: T1, ATP-dependent translocase ABCB1; assay: Inhibition of ABCB1 in human SW620/AD300 cells assessed as potentiation of paclitaxel-induced cytotoxicity by measuring fold reduction in paclitaxel IC50 at 2 uM after 72 hrs by MTT assay relative to paclitaxel alone; type: cell-based; method in brief: as §1
[8] = biological target: T1, ATP-dependent translocase ABCB1; assay: Inhibition of ABCB1 in human SW620/AD300 cells assessed as potentiation of paclitaxel-induced cytotoxicity by measuring fold reduction in paclitaxel IC50 at 0.5 uM after 72 hrs by MTT assay; type: cell-based; method in brief: as §1
[9] = biological target: T1, ATP-dependent translocase ABCB1; assay: Inhibition of ABCB1 in human SW620/AD300 cells assessed as decrease in rhodamine 123 efflux up to 4 uM preincubated for 4 hrs followed by 30 mins incubation in Rho-123 containing medium and subsequent incubation in Rho-123 free medium up to 120 mins by flow cytometry; type: cell-based
Method in brief: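 Cells loaded with rhodamine 123 as in the accumulation assay (4 h compound pre-exposure, 1 µg/mL dye 30 min, 37℃), then kept in dye-free medium with or without reversal agent for 30, 60, 90 or 120 min at 37℃; intracellular fluorescence read by flow cytometry at 488/530 nm. Three independent experiments.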

Compound: COc1cc(-c2nc(SCC(=O)NC(=O)Nc3ccccn3)nc(Nc3ccc(Br)cc3)c2C#N)cc(OC)c1OC
- viability at 72 h, 2 µM [1]: > 90%
- fold change (FC) [2]: 32.2
- Activity [3]: inactive
- inhibition (INH) [4]: Dose-dependent effect
- viability at 72 h, 2 µM [5]: > 90%
- inhibition (INH) [6]: Not Active
- fold change (FC) [7]: 190.27
- fold change (FC) [8]: 8.019
- inhibition (INH) [9]: Active

Compound: COc1cc(-c2nc(SCC(=O)NC(=O)Nc3ccccc3)nc(Nc3cccc(Cl)c3)c2C#N)cc(OC)c1OC
- viability at 72 h, 2 µM [1]: > 90%
- fold change (FC) [2]: 26.33
- Activity [3]: inactive
- inhibition (INH) [4]: Dose-dependent effect
- viability at 72 h, 2 µM [5]: > 90%
- inhibition (INH) [6]: Not Active
- fold change (FC) [7]: 261.63
- fold change (FC) [8]: 37.04
- inhibition (INH) [9]: Active

Compound: CC(C)c1ccc(-c2nc(SCc3cn(CC(=O)NC(=O)Nc4ccccn4)nn3)nc(Nc3ccc(F)cc3)c2C#N)cc1
- viability at 72 h, 2 µM [1]: > 90%
- viability at 72 h, 2 µM [5]: > 90%
- fold change (FC) [7]: 2.11

Compound: COc1cc(-c2nc(SCC(=O)Nc3ccccn3)nc(Nc3cccc(Cl)c3)c2C#N)cc(OC)c1OC
- viability at 72 h, 2 µM [1]: > 90%
- viability at 72 h, 2 µM [5]: > 90%
- fold change (FC) [7]: 5.51

Compound: COc1cc(-c2nc(SCc3ccccc3)nc(Nc3ccc(Cl)cc3)c2C#N)cc(OC)c1OC
- viability at 72 h, 2 µM [1]: > 90%
- viability at 72 h, 2 µM [5]: > 90%
- fold change (FC) [7]: 1.24

Compound: N#Cc1c(Nc2ccc(Cl)cc2)nc(SCC(=O)NC(=O)Nc2ccccn2)nc1-c1ccc(F)c(F)c1
- viability at 72 h, 2 µM [1]: > 90%
- viability at 72 h, 2 µM [5]: > 90%
- fold change (FC) [7]: 3.5

Compound: COc1cc(-c2nc(SCc3cn(CC(=O)NC(=O)Nc4ccccn4)nn3)nc(Nc3cccc(Cl)c3)c2C#N)cc(OC)c1OC
- viability at 72 h, 2 µM [1]: > 90%
- viability at 72 h, 2 µM [5]: > 90%
- fold change (FC) [7]: 1.37

Compound: COc1ccccc1Nc1nc(SCc2cn(CC(=O)NC(=O)Nc3ccccn3)nn2)nc(-c2ccc(C(C)C)cc2)c1C#N
- viability at 72 h, 2 µM [1]: > 90%
- viability at 72 h, 2 µM [5]: > 90%
- fold change (FC) [7]: 10.18

Compound: N#Cc1c(Nc2cccc(C(F)(F)F)c2)nc(SCC(=O)NC(=O)Nc2ccccn2)nc1-c1ccc(Cl)cc1
- viability at 72 h, 2 µM [1]: > 90%
- viability at 72 h, 2 µM [5]: > 90%
- fold change (FC) [7]: 2.86

Compound: Cc1ccc(Nc2nc(SCc3cn(CC(=O)NC(=O)Nc4ccccn4)nn3)nc(-c3ccc(C)cc3)c2C#N)cc1
- viability at 72 h, 2 µM [1]: > 90%
- viability at 72 h, 2 µM [5]: > 90%
- fold change (FC) [7]: 17.37

Compound: COc1cc(-c2nc(SCC(=O)NC(=O)Nc3ccccc3)nc(Nc3cccc([N+](=O)[O-])c3)c2C#N)cc(OC)c1OC
- viability at 72 h, 2 µM [1]: > 90%
- viability at 72 h, 2 µM [5]: > 90%
- fold change (FC) [7]: 21.04

Compound: CC(C)c1ccc(-c2nc(SCc3cn(CC(=O)NC(=O)Nc4ccccn4)nn3)nc(Nc3ccccc3F)c2C#N)cc1
- viability at 72 h, 2 µM [1]: > 90%
- viability at 72 h, 2 µM [5]: > 90%
- fold change (FC) [7]: 2.74

Compound: Cc1ccc(-c2nc(SCc3cn(CC(=O)NC(=O)Nc4ccccn4)nn3)nc(Nc3cccc(C(F)(F)F)c3)c2C#N)cc1
- viability at 72 h, 2 µM [1]: > 90%
- viability at 72 h, 2 µM [5]: > 90%
- fold change (FC) [7]: 1.88

Compound: Cc1ccc(Nc2nc(SCc3cn(CC(=O)NC(=O)Nc4ccccn4)nn3)nc(-c3ccc(Br)cc3)c2C#N)cc1
- viability at 72 h, 2 µM [1]: > 90%
- viability at 72 h, 2 µM [5]: > 90%
- fold change (FC) [7]: 1.41

Compound: COc1cc(-c2nc(SCc3ccccc3)nc(Nc3cccc(Cl)c3)c2C#N)cc(OC)c1OC
- viability at 72 h, 2 µM [1]: > 90%
- viability at 72 h, 2 µM [5]: > 90%
- fold change (FC) [7]: 1.05

Compound: CC(C)c1ccc(-c2nc(SCc3cn(CC(=O)NC(=O)Nc4ccccn4)nn3)nc(Nc3ccccc3Cl)c2C#N)cc1
- viability at 72 h, 2 µM [1]: > 90%
- viability at 72 h, 2 µM [5]: > 90%
- fold change (FC) [7]: 4.75

Compound: COc1cc(-c2nc(SCC(=O)NC(=O)Nc3ccccc3)nc(Nc3ccc(C(C)C)cc3)c2C#N)cc(OC)c1OC
- viability at 72 h, 2 µM [1]: > 90%
- viability at 72 h, 2 µM [5]: > 90%
- fold change (FC) [7]: 25.07

Compound: N#Cc1c(Nc2ccc(Cl)cc2)nc(SCC(=O)NC(=O)Nc2ccccn2)nc1-c1ccc(Cl)cc1
- viability at 72 h, 2 µM [1]: > 90%
- viability at 72 h, 2 µM [5]: > 90%
- fold change (FC) [7]: 2.32

Compound: Cc1ccc(Nc2nc(SCc3cn(CC(=O)NC(=O)Nc4ccccn4)nn3)nc(-c3ccc(C(C)C)cc3)c2C#N)cc1
- viability at 72 h, 2 µM [1]: > 90%
- viability at 72 h, 2 µM [5]: > 90%
- fold change (FC) [7]: 6.86

Compound: COc1ccccc1Nc1nc(SCC(=O)NC(=O)Nc2ccccc2)nc(-c2cc(OC)c(OC)c(OC)c2)c1C#N
- viability at 72 h, 2 µM [1]: > 90%
- viability at 72 h, 2 µM [5]: > 90%
- fold change (FC) [7]: 3.66

Compound: COc1cc(-c2nc(SCc3cn(CC(=O)NC(=O)Nc4ccccn4)nn3)nc(Nc3ccc(C)cc3)c2C#N)cc(OC)c1OC
- viability at 72 h, 2 µM [1]: > 90%
- viability at 72 h, 2 µM [5]: > 90%
- fold change (FC) [7]: 6.23

Compound: COc1ccc(CCN(C)CCCC(C#N)(c2ccc(OC)c(OC)c2)C(C)C)cc1OC (configuration not stated)
- inhibition (INH) [4]: Dose-dependent effect

Compound: CC(C)c1ccc(-c2nc(SCc3cn(CC(=O)NC(=O)Nc4ccccn4)nn3)nc(Nc3ccccc3)c2C#N)cc1
- viability at 72 h, 2 µM [1]: > 90%
- viability at 72 h, 2 µM [5]: > 90%
- fold change (FC) [7]: 1.65

Compound: Cc1ccc(-c2nc(SCc3cn(CC(=O)NC(=O)Nc4ccccn4)nn3)nc(Nc3cccc(Cl)c3)c2C#N)cc1
- viability at 72 h, 2 µM [1]: > 90%
- viability at 72 h, 2 µM [5]: > 90%
- fold change (FC) [7]: 13.42
